According to ChEMBL document CHEMBL2440072, “Identification, biological characterization and pharmacophoric analysis of a new potent and selective NK1 receptor antagonist clinical candidate” (Bioorg Med Chem, 2013):

Columns and labels:
Substance-P receptor [1] = biological target: T1, Substance-P receptor (Homo sapiens, UniProt P25103); test: Antagonist activity at NK1 receptor (unknown origin)
Substance-P receptor [2] = biological target: T1, Substance-P receptor; test: Displacement of [3H]SP from human recombinant NK1 receptor expressed in CHO cells after 40 mins by scintillation counting analysis; assay type: cell-based
Outline: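 Membranes from hNK1-CHO cells (8 µg protein) with [3H]-SP 0.5 nM in HEPES pH 7.4, 3 mM MnCl2, 0.02% BSA. Compound 1 pM–1 µM final, 40 min at room temperature. Nonspecific binding with 1 µM SP. Filtration through PEI-soaked GF/B filters, scintillation counting. IC50 fitted with slope fixed at unity, converted to Ki by Cheng-Prusoff; duplicates.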

[3] = Plasma clearance in rat at 0.5 mg/kg, iv and 1 mg/kg, po; assay type: ADME, organism-based
Outline: (§1)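 Rat and dog pharmacokinetics derived from plasma concentrations after 0.5 mg/kg i.v. and 1 mg/kg oral dosing.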

[4] = Half life in rat at 0.5 mg/kg, iv and 1 mg/kg, po; assay type: ADME, organism-based; details: in vivo; outline: as §1
[5] = Half life in dog at 0.5 mg/kg, iv and 1 mg/kg, po; assay type: ADME, organism-based, Canis lupus familiaris; details: in vivo; outline: as §1
[6] = Ratio of drug uptake in brain to plasma in rat at 1 mg/kg, iv after 5 mins; assay type: ADME, organism-based; set-up: dose 1 mg/kg, route intravenous; details: read-out: BPR
Outline: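 Rat brain and plasma levels measured 5 min after 1 mg/kg i.v. dose; brain/plasma ratio calculated.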

[7] = Plasma clearance in dog at 0.5 mg/kg, iv and 1 mg/kg, po; assay type: ADME, organism-based, Canis lupus familiaris; outline: as §1
[8] = Oral bioavailability in dog at 1 mg/kg; assay type: ADME, organism-based, Canis lupus familiaris; details: in vivo; outline: as §1
[9] = Volume of distribution at steady state in rat at 0.5 mg/kg, iv and 1 mg/kg, po; assay type: ADME, organism-based; details: in vivo, read-out: Vdss; outline: as §1
[10] = Volume of distribution at steady state in dog at 0.5 mg/kg, iv and 1 mg/kg, po; assay type: ADME, organism-based, Canis lupus familiaris; details: in vivo, read-out: Vdss; outline: as §1
Substance-P receptor [11] = biological target: T1, Substance-P receptor; details: CHO
[12] = Oral bioavailability in rat at 1 mg/kg; assay type: ADME, organism-based; details: in vivo; outline: as §1
Meriones unguiculatus [13] = test: Ex vivo NK1 receptor occupancy in Mongolian gerbil striatum assessed as inhibition of [3H]-GR205171 binding at 1 mg/kg, po by autoradiography; assay type: functional
Outline: (§2)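 Gerbils dosed orally (0.1–1 mg/kg) 1 h before, killed after social interaction testing. Unwashed 12 µm coronal sections incubated 10 min with 0.3 nM [3H]-GR205171; nonspecific binding with 100 nM GR205171. Imaging-plate exposure 10 days. Occupancy = 100% minus specific binding ratio treated/vehicle in striatum; 3 animals per group.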

Substance-P receptor [14] = biological target: Substance-P receptor (Meriones unguiculatus, UniProt Q5DUB1); test: Displacement of [3H]GR205171 from Mongolian gerbil brain NK1 receptor after 60 mins by scintillation counting analysis
Substance-P receptor (Meriones unguiculatus, UniProt Q5DUB1), sequence (Q5DUB1 whole entry): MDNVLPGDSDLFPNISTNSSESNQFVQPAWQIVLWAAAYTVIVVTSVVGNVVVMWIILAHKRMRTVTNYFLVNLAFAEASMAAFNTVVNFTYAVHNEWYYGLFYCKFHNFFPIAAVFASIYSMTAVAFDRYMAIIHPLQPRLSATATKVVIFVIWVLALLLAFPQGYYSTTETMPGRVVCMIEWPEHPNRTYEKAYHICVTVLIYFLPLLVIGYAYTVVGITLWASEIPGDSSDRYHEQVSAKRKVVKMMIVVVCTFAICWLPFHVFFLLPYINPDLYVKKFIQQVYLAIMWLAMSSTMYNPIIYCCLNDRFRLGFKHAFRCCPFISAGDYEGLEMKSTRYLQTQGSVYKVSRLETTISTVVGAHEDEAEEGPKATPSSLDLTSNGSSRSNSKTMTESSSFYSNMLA
Outline: (§3)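 Brain membranes used: gerbil cortex/striatum (0.055 mg protein) or marmoset striatum (0.080 mg). Radioligand [3H]-GR205171 0.2 nM, compound 1 pM–1 µM final, in HEPES pH 7.4, MnCl2, BSA plus protease inhibitors. Incubation 60 min at room temperature; nonspecific binding with 1 µM GR205171. Filtration on GF/C, scintillation counting; LIGAND fit, duplicates.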

Meriones unguiculatus [15] = test: Antidepressant activity in po dosed Mongolian gerbil assessed as increase in social interaction time after 1 hr; assay type: functional, organism-based
[16] = biological target: Platelet-activating factor receptor (Homo sapiens, UniProt P25105); test: Inhibition of platelet activating factor receptor (unknown origin)
Platelet-activating factor receptor, sequence (P25105 whole entry): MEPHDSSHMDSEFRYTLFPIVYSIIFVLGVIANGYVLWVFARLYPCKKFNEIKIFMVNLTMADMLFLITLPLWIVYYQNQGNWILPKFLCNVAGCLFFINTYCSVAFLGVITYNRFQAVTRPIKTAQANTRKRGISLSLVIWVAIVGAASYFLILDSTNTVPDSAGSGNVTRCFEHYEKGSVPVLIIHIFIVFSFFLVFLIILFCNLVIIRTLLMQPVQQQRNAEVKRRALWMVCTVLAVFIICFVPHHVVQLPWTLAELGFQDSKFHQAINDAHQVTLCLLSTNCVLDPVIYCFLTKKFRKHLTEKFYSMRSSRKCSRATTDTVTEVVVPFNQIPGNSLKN

Meriones unguiculatus [17] = test: Inhibition of GR73632-induced tapping behavior in po dosed Mongolian gerbil foot tapping model administered 24 hrs prior to GR73632 challenge; assay type: functional; details: read-out: ID50 (the source's name)
Outline: (§4)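 Male gerbils (50–70 g) dosed orally (10 ml/kg) in 0.5% methocel with 5% DMSO, 1, 4, 8 or 24 h before icv GR73632 (3 pmol/5 µl) given under brief isoflurane. Hind foot tapping timed for 3 min; ≥7 animals per treatment.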

Meriones unguiculatus [18] = test: Ex vivo NK1 receptor occupancy in Mongolian gerbil striatum assessed as inhibition of [3H]-GR205171 binding at 0.3 mg/kg, po by autoradiography; assay type: functional; outline: as §2
Meriones unguiculatus [19] = test: Ex vivo NK1 receptor occupancy in Mongolian gerbil striatum assessed as inhibition of [3H]-GR205171 binding at 0.1 mg/kg, po by autoradiography; assay type: functional; outline: as §2
Callithrix jacchus [20] = test: Anxiolytic activity in po dosed marmoset human threat test model assessed as reduction in number of postures preincubated for 1 hr followed by compound wash out for 3 days; assay type: functional, organism-based
Outline: (§5)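 Marmosets, both sexes, >2 years, 300–500 g, preselected for ≥10 postures in 2 min. Oral dosing 0.3–10 mg/kg (1 ml/kg) in 0.5% methocel with 1% DMSO, 1 h before a human-observer threat test. Blind random crossover, ≥3 day washout, 4–7 animals. Postures counted; paired t-test against matched vehicle.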

[21] = Ratio of drug uptake in brain to plasma in Mongolian gerbil at 1 mg/kg, po; assay type: ADME, organism-based, Meriones unguiculatus; set-up: dose 1 mg/kg, route oral
Outline: (§6)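 Gerbils given 1 mg/kg orally; total brain concentration and brain/plasma ratio determined.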

Meriones unguiculatus [22] = test: Inhibition of GR73632-induced tapping behavior in po dosed Mongolian gerbil foot tapping model administered 1 to 24 hrs prior to GR73632 challenge; assay type: functional, organism-based; outline: as §4
Meriones unguiculatus [23] = test: Antidepressant activity in Mongolian gerbil assessed as increase in social interaction time at 0.3 mg/kg, po after 1 hr (reference value: 21.2 +/- 2.9 secs); assay type: functional
Meriones unguiculatus [24] = test: Inhibition of GR73632-induced tapping behavior in po dosed Mongolian gerbil foot tapping model administered 8 hrs prior to GR73632 challenge; assay type: functional; details: read-out: ID50 (the source's name); outline: as §4
[25] = Displacement of [3H]GR205171 from marmoset cerebral striatum NK1 receptor after 60 mins by scintillation counting analysis; set-up: species or system Callithrix jacchus; outline: as §3
Meriones unguiculatus [26] = test: Toxicity in Mongolian gerbil assessed as locomotor activity at 0.1 to 1 mg/kg, po after 1 hr; assay type: organism-based; set-up: dose 0.1-1 mg/kg, route oral; details: in vivo
Meriones unguiculatus [27] = test: Inhibition of GR73632-induced tapping behavior in po dosed Mongolian gerbil foot tapping model administered 4 hrs prior to GR73632 challenge; assay type: functional; details: read-out: ID50 (the source's name); outline: as §4
[28] = Inhibition of sigma2 receptor (unknown origin); set-up: species or system Homo sapiens
[29] = Drug uptake in Mongolian gerbil brain at 1 mg/kg, po; assay type: ADME, organism-based, Meriones unguiculatus; set-up: dose 1 mg/kg, route oral; details: in vivo; outline: as §6
Meriones unguiculatus [30] = test: Antidepressant activity in Mongolian gerbil assessed as increase in social interaction time at 0.1 mg/kg, po after 1 hr (reference value: 21.2 +/- 2.9 secs); assay type: functional
Callithrix jacchus [31] = test: Anxiolytic activity in marmoset human threat test model assessed as reduction in number of postures at 10 mg/kg, po preincubated for 1 hr followed by compound wash out for 3 days relative to vehicle-treated control; assay type: functional; set-up: scale not given: the % may be the effect or the level left; outline: as §5
Meriones unguiculatus [32] = test: Inhibition of GR73632-induced tapping behavior in sc dosed Mongolian gerbil foot tapping model administered 1 hr prior to GR73632 challenge; assay type: functional; details: read-out: ID50
Meriones unguiculatus [33] = test: Inhibition of GR73632-induced tapping behavior in po dosed Mongolian gerbil foot tapping model administered 1 hr prior to GR73632 challenge; assay type: functional; details: read-out: ID50 (the source's name); outline: as §4
Callithrix jacchus [34] = test: Anxiolytic activity in marmoset human threat test model assessed as reduction in number of postures at 3 mg/kg, po preincubated for 1 hr followed by compound wash out for 3 days relative to vehicle-treated control; assay type: functional; set-up: scale not given: the % may be the effect or the level left; outline: as §5
Callithrix jacchus [35] = test: Anxiolytic activity in marmoset human threat test model assessed as reduction in number of postures at 1 mg/kg, po preincubated for 1 hr followed by compound wash out for 3 days relative to vehicle-treated control; assay type: functional; set-up: scale not given: the % may be the effect or the level left; outline: as §5
Callithrix jacchus [36] = test: Anxiolytic activity in marmoset human threat test model assessed as reduction in number of postures at 0.3 mg/kg, po preincubated for 1 hr followed by compound wash out for 3 days relative to vehicle-treated control; assay type: functional; set-up: scale not given: the % may be the effect or the level left; outline: as §5
[37] = biological target: Sigma non-opioid intracellular receptor 1 (Homo sapiens, UniProt Q99720); test: Inhibition of sigma1 receptor (unknown origin)
Sigma non-opioid intracellular receptor 1, sequence (Q99720 whole entry): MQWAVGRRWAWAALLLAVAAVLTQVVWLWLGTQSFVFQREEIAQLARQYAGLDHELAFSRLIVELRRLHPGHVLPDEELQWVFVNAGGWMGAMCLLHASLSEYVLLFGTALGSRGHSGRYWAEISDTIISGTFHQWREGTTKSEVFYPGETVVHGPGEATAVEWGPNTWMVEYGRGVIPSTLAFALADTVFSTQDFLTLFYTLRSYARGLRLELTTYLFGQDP

Meriones unguiculatus [38] = test: Antidepressant activity in Mongolian gerbil assessed as increase in social interaction time at 1 mg/kg, po after 1 hr (reference value: 21.2 +/- 2.9 secs); assay type: functional
[39] = Inhibition of sodium channel site2 (unknown origin); set-up: species or system Homo sapiens

T1 sequence (P25103 whole entry): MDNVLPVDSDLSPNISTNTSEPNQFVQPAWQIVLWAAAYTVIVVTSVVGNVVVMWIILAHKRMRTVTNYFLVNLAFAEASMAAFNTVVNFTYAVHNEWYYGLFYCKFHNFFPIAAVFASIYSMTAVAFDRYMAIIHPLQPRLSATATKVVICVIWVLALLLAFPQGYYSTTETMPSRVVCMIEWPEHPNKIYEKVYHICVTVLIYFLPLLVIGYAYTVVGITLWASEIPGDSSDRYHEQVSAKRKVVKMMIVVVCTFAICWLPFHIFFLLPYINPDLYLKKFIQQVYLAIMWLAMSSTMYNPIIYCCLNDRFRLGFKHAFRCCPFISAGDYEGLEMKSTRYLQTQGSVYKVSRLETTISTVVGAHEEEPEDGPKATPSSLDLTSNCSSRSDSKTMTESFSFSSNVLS

Structure (SMILES): COc1ccccc1CN1CN2CCCC1C2c1ccccc1 (configuration not stated)
- IC50 (Substance-P receptor [1]): 0.61 nM

Structure (SMILES): Cc1cc(F)ccc1[C@H]1C[C@H](N2CCN3C(=O)CC[C@@H]3C2)CCN1C(=O)N(C)[C@H](C)c1cc(C(F)(F)F)cc(C(F)(F)F)c1
- Ki (Substance-P receptor [2]): 0.138 nM

Structure (SMILES): Cc1cc(F)ccc1[C@H]1C[C@@H](N2CCN3C(=O)CC[C@@H]3C2)CCN1C(=O)N(C)[C@H](C)c1cc(C(F)(F)F)cc(C(F)(F)F)c1
- Ki (Substance-P receptor [2]): 0.2 nM

Structure (SMILES): Cc1cc(F)ccc1[C@H]1C[C@H](N2CCN3C(=O)CC[C@H]3C2)CCN1C(=O)N(C)[C@H](C)c1cc(C(F)(F)F)cc(C(F)(F)F)c1
- clearance [3]: 25 mL/min/kg
- half-life [4]: 2.8 h
- half-life [5]: 5.1 h
- Kp at 5 min [6]: 0.9
- clearance [7]: 11 mL/min/kg
- bioavailability [8]: 28%
- Vd [9]: 3.4 L/kg
- Vd [10]: 2 L/kg
- pKb (Substance-P receptor [11]): 10.5
- Ki (Substance-P receptor [2]): 0.0646 nM
- bioavailability [12]: 19%

Structure (SMILES): COc1ccc(-n2cnnn2)cc1CN[C@H]1CCCN[C@H]1c1ccccc1
- IC50 (Substance-P receptor [1]): 0.04 nM

Structure (SMILES): CC(=O)N1CCN([C@H]2CCN(C(=O)N(C)[C@H](C)c3cc(C(F)(F)F)cc(C(F)(F)F)c3)[C@@H](c3ccc(F)cc3C)C2)CC1 [CASOPITANT]
- clearance [3]: 37 mL/min/kg
- bioavailability [8]: 34%
- Vd [9]: 3.2 L/kg

Structure (SMILES): Cc1ccccc1-c1cc(N2CCN(C)CC2)ncc1N(C)C(=O)C(C)(C)c1cc(C(F)(F)F)cc(C(F)(F)F)c1 [NETUPITANT]
- IC50 (Substance-P receptor [1]): 0.95 nM

Structure (SMILES): Cc1cc(F)ccc1[C@H]1C[C@@H](N2CCN3C(=O)CC[C@H]3C2)CCN1C(=O)N(C)[C@H](C)c1cc(C(F)(F)F)cc(C(F)(F)F)c1 [ORVEPITANT]
- Occ (Meriones unguiculatus [13]): 95.2%
- Ki (Substance-P receptor [14]): 0.0316 nM
- Activity (Meriones unguiculatus [15]): Dose-dependent effect
- Ki [16]: 2270 nM
- clearance [3]: 29 mL/min/kg
- ED50 (Meriones unguiculatus [17]): 3.36 mg/kg
- half-life [4]: 2.3 h
- half-life [5]: 6.1 h
- Occ (Meriones unguiculatus [18]): 74.6%
- Occ (Meriones unguiculatus [19]): 47.8%
- Kp at 5 min [6]: 1.2
- Activity (Callithrix jacchus [20]): Dose-dependent effect
- Kp [21]: 1.2
- Activity (Meriones unguiculatus [22]): Dose-dependent effect
- Time (Meriones unguiculatus [23]): 27.3 s
- ED50 (Meriones unguiculatus [24]): 0.09 mg/kg
- pKi [25]: 10.4
- Activity (Meriones unguiculatus [26]): Non-toxic
- clearance [7]: 6 mL/min/kg
- bioavailability [8]: 55%
- Vd [9]: 3.7 L/kg
- ED50 (Meriones unguiculatus [27]): 0.09 mg/kg
- Ki [28]: 3260 nM
- Drug uptake [29]: 91 ng/g
- Time (Meriones unguiculatus [30]): 22.1 s
- Activity (Callithrix jacchus [31]): 46.4%
- Vd [10]: 2 L/kg
- pKb (Substance-P receptor [11]): 10.3
- ED50 (Meriones unguiculatus [32]): 0.07 mg/kg
- ED50 (Meriones unguiculatus [33]): 0.11 mg/kg
- Activity (Callithrix jacchus [34]): 36.6%
- Ki (Substance-P receptor [2]): 0.0631 nM
- Activity (Callithrix jacchus [35]): 34.9%
- Activity (Callithrix jacchus [36]): 11.8%
- Ki [37]: 940 nM
- Time (Meriones unguiculatus [38]): 33.1 s
- bioavailability [12]: 17%
- Ki [39]: 4540 nM
